This passage reports fold change (FC), Activity and IC50 results from ChEMBL document CHEMBL3120163, “Octulosonic acid derivatives from Roman chamomile (Chamaemelum nobile) with activities against inflammation and metabolic disorder” (J Nat Prod, 2014).

Each structure is given as a SMILES string.

For series [1], the target named is T1, Peroxisome proliferator-activated receptor alpha (Homo sapiens) (UniProt Q07869).
T1 sequence (whole entry): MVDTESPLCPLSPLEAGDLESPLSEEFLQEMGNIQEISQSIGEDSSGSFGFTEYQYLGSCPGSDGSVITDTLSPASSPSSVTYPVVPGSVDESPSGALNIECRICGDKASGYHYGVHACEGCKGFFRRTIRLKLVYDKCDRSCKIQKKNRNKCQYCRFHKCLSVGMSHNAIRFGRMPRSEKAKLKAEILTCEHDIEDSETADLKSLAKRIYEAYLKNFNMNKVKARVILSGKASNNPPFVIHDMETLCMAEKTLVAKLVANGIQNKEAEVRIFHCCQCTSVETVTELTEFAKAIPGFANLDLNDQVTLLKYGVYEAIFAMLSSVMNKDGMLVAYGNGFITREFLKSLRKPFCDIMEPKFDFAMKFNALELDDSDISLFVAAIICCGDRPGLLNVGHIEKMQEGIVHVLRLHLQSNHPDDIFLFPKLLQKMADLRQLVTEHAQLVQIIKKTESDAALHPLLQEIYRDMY
Nature of the series: Activation of PPARalpha in human HepG2 cells at 25 uM after 24 hrs by luciferase reporter gene assay relative to vehicle-treated control. It counts as cell-based. A digest of the protocol: (§1)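 HepG2 cells in DMEM with 10% FBS were electroporated at 160 V with a single 70 ms pulse. Plasmid pairs were pSG5-PPARα + PPRE X3-tk-luc, pCMV-rPPARγ + pPPREaP2-tk-luc, or pCMX-hLXRα + LXRE-tk-luc. Cells were seeded at 5 × 10^4 per well, grown 24 h, then dosed. After 24 h the cells were lysed and luciferase read. Fold induction is versus vehicle. Positive controls: ciprofibrate, rosiglitazone, 25-hydroxycholesterol.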
On the technique in general: A reporter such as luciferase makes a cellular process visible.

In series [2] the test system is HepG2. Nature of the series: Cytotoxicity against human HepG2 cells up to 50 uM after 48 hrs by neutral red assay. The series is classed as cell-based. As to conditions: hepg2, 48 h; call rule not given here.
Series [3] addresses T2, Nitric oxide synthase, inducible (Mus musculus, UniProt P29477).
T2 sequence (P29477 whole entry): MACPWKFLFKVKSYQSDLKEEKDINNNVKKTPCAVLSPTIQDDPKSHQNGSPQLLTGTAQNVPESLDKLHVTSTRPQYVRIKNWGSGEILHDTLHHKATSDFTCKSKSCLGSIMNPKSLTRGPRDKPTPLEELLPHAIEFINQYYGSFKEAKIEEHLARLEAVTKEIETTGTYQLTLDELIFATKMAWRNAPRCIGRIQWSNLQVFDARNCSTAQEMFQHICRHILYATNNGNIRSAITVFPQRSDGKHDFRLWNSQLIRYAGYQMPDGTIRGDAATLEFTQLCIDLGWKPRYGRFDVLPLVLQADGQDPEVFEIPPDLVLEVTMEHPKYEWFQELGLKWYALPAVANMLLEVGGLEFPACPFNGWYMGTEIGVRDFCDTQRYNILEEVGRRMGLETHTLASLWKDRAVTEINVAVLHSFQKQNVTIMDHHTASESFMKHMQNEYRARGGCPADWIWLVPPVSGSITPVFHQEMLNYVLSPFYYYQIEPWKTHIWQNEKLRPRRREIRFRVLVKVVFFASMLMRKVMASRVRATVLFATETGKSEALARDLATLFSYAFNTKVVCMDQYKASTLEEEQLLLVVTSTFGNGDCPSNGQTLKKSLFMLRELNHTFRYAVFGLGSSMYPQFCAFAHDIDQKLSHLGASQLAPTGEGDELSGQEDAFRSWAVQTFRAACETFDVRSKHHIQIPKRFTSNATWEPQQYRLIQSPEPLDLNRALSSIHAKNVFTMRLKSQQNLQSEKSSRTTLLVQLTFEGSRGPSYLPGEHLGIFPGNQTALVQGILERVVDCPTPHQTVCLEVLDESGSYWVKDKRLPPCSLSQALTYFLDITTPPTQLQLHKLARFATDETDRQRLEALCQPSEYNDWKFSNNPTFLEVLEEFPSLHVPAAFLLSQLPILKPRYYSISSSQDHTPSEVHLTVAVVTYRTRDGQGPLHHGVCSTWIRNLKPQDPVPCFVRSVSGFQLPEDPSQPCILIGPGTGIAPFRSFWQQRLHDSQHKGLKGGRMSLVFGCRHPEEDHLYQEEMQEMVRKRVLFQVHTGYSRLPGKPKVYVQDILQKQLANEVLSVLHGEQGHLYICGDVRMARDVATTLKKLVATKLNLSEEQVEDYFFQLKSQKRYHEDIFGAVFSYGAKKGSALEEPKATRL
Nature of the series: Inhibition of iNOS in mouse RAW264.7 cells assessed as LPS-induced nitric oxide production treated for 30 mins followed by LPS challenge measured after 24 hrs by Griess reagent method. It counts as cell-based. In a few lines:
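RAW264.7 macrophages were grown in phenol red-free RPMI with 10% bovine calf serum. Cells were seeded at 100 000 per well and grown 24 h to at least 75% confluency. Compound was added 30 min before LPS 5 μg/mL, then incubated 24 h. Supernatant nitrite was measured by Griess reagent; percent inhibition is versus vehicle, with IC50 from dose-response curves. Positive control: parthenolide.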

The test system of series [4] is HepG2. The series can be described thus: Antioxidant activity in human HepG2 cells assessed as inhibition of ABAP-induced intracellular peroxyl radical scavenging activity by measuring ROS production measured every 5 mins for 1 hr by fluorescence assay.
A further series relates to RAW264.7. Nature of the series: Cytotoxicity against mouse RAW264.7 cells up to 50 uM after 48 hrs by neutral red assay. The following applies: raw264.7, 48 h. The series is classed as cell-based.
Series [5] in a line: Inhibition of PMA-induced NFkappaB transcriptional activity in human SW1353 cells treated for 30 mins followed by PMA challenge measured after 6 to 8 hrs by luciferase reporter gene assay. It counts as cell-based. A digest of the protocol: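 After 24 h they were pretreated with compound for 30 min, then stimulated with PMA 70 ng/mL for 6−8 h. Percent decrease in luciferase is relative to vehicle. Positive control: parthenolide.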

The target of series [6] is T3, Growth/differentiation factor 15 (Homo sapiens) (UniProt Q99988).
T3 sequence (whole entry): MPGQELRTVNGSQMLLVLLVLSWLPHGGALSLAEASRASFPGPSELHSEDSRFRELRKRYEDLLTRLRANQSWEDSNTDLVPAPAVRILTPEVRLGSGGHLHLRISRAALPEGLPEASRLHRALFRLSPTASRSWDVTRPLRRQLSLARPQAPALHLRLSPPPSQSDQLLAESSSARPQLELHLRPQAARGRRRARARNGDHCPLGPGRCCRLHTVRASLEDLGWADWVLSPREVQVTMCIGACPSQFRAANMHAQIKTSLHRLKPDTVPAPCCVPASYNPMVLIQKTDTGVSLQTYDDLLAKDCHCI
Nature of the series: Activation of NAG-1 in human SW1353 cells at 20 uM after 24 hrs by luciferase reporter gene assay relative to vehicle-treated control. It counts as cell-based. A digest of the protocol: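 SW1353 chondrosarcoma cells in DMEM/F12 with 10% FBS were electroporated (160 V, one 70 ms pulse) with 25 μg […]. Cells were seeded at 1 × 10^5 per well, then dosed 24 h later for 24 h. Luciferase light output gave fold induction versus vehicle. Positive control: diclofenac.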

Series [7] addresses T4, Oxysterols receptor LXR-alpha (Homo sapiens) (UniProt Q13133).
T4 sequence (whole entry): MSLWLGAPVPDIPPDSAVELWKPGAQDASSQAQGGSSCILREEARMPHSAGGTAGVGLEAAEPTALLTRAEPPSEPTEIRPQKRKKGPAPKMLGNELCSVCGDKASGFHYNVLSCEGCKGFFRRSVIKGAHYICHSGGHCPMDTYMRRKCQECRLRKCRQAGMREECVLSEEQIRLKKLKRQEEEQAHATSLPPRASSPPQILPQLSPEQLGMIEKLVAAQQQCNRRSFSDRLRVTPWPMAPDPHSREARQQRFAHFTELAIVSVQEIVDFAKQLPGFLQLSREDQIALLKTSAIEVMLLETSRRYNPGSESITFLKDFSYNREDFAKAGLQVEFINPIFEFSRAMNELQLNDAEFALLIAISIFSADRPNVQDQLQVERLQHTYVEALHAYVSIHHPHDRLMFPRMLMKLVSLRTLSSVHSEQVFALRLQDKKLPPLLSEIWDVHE
Nature of the series: Activation of LXRalpha in human HepG2 cells at 25 uM after 24 hrs by luciferase reporter gene assay relative to vehicle-treated control. The series is classed as cell-based. A digest of the protocol:
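HepG2 cells in DMEM with 10% FBS, electroporated (160 V, single 70 ms pulse) with pCMX-hLXRα plus LXRE-tk-luc plasmids; plated at 5 × 10^4 cells/well and grown 24 h. Treated with test compounds for 24 h, then lysed for luciferase read-out. Fold induction calculated against vehicle control; 25-hydroxycholesterol as positive control.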

In series [8] the target is T5, Peroxisome proliferator-activated receptor gamma (Homo sapiens) (UniProt P37231).
T5 sequence (whole entry): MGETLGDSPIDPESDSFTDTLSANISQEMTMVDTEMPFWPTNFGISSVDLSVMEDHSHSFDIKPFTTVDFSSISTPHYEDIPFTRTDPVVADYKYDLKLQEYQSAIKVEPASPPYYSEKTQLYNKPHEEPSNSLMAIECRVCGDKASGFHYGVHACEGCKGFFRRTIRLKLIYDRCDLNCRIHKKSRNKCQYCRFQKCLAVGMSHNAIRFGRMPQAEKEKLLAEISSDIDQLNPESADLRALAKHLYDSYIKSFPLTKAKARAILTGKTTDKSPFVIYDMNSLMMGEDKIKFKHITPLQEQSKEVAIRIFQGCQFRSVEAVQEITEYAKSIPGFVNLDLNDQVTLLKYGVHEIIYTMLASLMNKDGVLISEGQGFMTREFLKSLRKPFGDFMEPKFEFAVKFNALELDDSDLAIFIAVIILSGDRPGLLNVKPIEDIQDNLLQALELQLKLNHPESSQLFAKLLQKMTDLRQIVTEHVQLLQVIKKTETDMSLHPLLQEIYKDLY
Nature of the series: Activation of PPARgamma in human HepG2 cells at 25 uM after 24 hrs by luciferase reporter gene assay relative to vehicle-treated control. The series is classed as cell-based. A digest of the protocol: as §1

Where [9] appears, read: Homo sapiens, SW1353, read-out: IC50.

`CC(C)(Oc1ccc(C2CC2(Cl)Cl)cc1)C(=O)O` (configuration not stated): the fold change (FC) in [1] was 4.35.

One may read the IC50 as the concentration that gives 50% inhibition. For the compound `COC(=O)[C@]12C[C@@H](O)[C@@H](O)[C@H](O1)[C@@H](COC(=O)/C=C/c1ccc(O)c(O)c1)O2` (relative stereo), the Activity result with HepG2 [2] and in the series on RAW264.7 was “Non-toxic” in each case. In addition, the results for the concentration for half-maximal inhibition (IC50) result (in [3] (raw264.7); with HepG2 [4]; in series [5] (sw1353)) were “Not Active”, 86 µM and “Not Active”, respectively.

As for `O=c1c(O)c(-c2ccc(O)c(O)c2)oc2cc(O)cc(O)c12` [QUERCETIN], in the series on HepG2 [4], the IC50 was found to be 11 µM.

Consider `COC(=O)[C@]12C[C@@H](OC(=O)/C=C/c3ccc(O)c(O)c3)[C@@H](O)[C@H](O1)[C@@H](COC(=O)/C=C/c1ccc(O)c(O)c1)O2` (relative stereo), for which the Activity entry in the series on HepG2 [2] and with RAW264.7 was “Non-toxic” in each case. Moreover, the figures for the IC50 entry (in series [3] (raw264.7); with HepG2 [4]; in series [5] (sw1353)) were “Not Active”, 34.5 µM and “Not Active”, respectively.

For `COC(=O)[C@]12C[C@@H](OC(=O)/C=C/c3ccc(O)c(O)c3)[C@@H](OC(=O)/C=C/c3ccc(O)c(O)c3)[C@@H](O1)[C@@H](COC(=O)/C=C/c1ccc(O)c(O)c1)O2` (relative stereo), the Activity result in the series on HepG2 [2] and in the series on RAW264.7 was “Non-toxic” each time. Besides, the IC50 result was “Not Active” in series [3] (raw264.7), 26 µM with HepG2 [4] and 42 µM in series [5] (setting [9]).

`C=C1C(=O)O[C@@H]2C3O[C@]3(C)CC/C=C(\C)CC[C@@H]12` (some centres not stated): the IC50 in series [3] (read-out: IC50) amounted to 1.05 µM; in series [5] (setting [9]) it was 1.63 µM.

As for `O=C(/C=C/c1ccc(O)c(O)c1)OC[C@H]1O[C@@]2(C(=O)O)C[C@@H](OC(=O)/C=C/c3ccc(O)c(O)c3)[C@@H](O)[C@@H]1O2` (relative stereo), the Activity result in the series with HepG2 [2] and with RAW264.7 was “Non-toxic” each time. In addition, the 50% inhibitory concentration (IC50) result is “Not Active” in [3] (raw264.7), 79 µM with HepG2 [4] and “Not Active” in series [5] (sw1353).

`O=C(/C=C/c1ccc(O)c(O)c1)OC[C@H]1O[C@@]2(C(=O)O)C[C@@H](O)[C@@H](O)[C@@H]1O2` (relative stereo): the Activity result in the series with HepG2 [2] and in the series on RAW264.7 was “Non-toxic” in each case. Besides, the 50% inhibitory concentration (IC50) entry is “Not Active” in series [3] (raw264.7), > 100 µM in the series with HepG2 [4] and “Not Active” in series [5] (sw1353).

Compound `O=C(O)Cc1ccccc1Nc1c(Cl)cccc1Cl` returned a fold change (FC) in series [6] of 2.65.

In the case of `O=C(/C=C/c1ccc(O)c(O)c1)OC[C@H]1O[C@@]2(C(=O)O)C[C@@H](OC(=O)/C=C/c3ccc(O)c(O)c3)[C@@H](OC(=O)/C=C/c3ccc(O)c(O)c3)[C@H]1O2` (relative stereo), the Activity entry in the series with HepG2 [2] and in the series with RAW264.7 was “Non-toxic” each time. The 50% inhibitory concentration (IC50) entry in series [3] (raw264.7) was “Not Active”; in the series on HepG2 [4] it was 59.5 µM; in series [5] (sw1353) it was “Not Active”.

As for `C[C@H](CCCC(C)(C)O)[C@H]1CC[C@H]2[C@@H]3CC=C4C[C@@H](O)CC[C@]4(C)[C@H]3CC[C@]12C`, in series [7], the fold change (FC) came to 4.67.

For `CC1(COc2ccc(CC3SC(=O)NC3=O)cc2)CCCCC1` (configuration not stated), the fold change (FC) in series [8] amounted to 3.65.
